From ChEMBL document CHEMBL4402547, “Synthesis and Pharmacological Characterization of Conformationally Restricted Retigabine Analogues as Novel Neuronal Kv7 Channel Activators” (J Med Chem, 2020) come the findings set out here.

Active and inactive are the calls of the source. The calls are words filed in the database; no cut-off is given here.

Data set [1] has as its target T1, Potassium voltage-gated channel subfamily KQT member 2 (Homo sapiens, UniProt O43526). Put plainly: Activation of human Kv7.2 expressed in CHO cells assessed as maximal steady-state increase in current amplitude at 10 uM measured within 10 secs at holding potential of -40 mV by whole cell patch clamp electrophysiology assay. Format: cell-based. The method, boiled down: (§1)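 Human Kv7.2 transiently expressed in CHO cells, whole-cell patch clamp at 20–22°C, pH 7.4 HEPES-buffered extracellular solution under constant perfusion. Cells held at -80 mV; 3-s ramps -80 to +20 mV with and without compound; current at -40 mV taken as drug/control amplitude ratio, followed over time during application and wash-out; mean ± SEM of ≥3 cells from ≥2 transfections.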
In general terms: In patch-clamp work, channel activity is measured electrically.

In data set [2] the target is T1, Potassium voltage-gated channel subfamily KQT member 2. Put plainly: Activation of human Kv7.2 expressed in CHO cells assessed as increase in current amplitude with fast ON kinetics measured at holding potential of -40 mV by whole cell patch clamp electrophysiology assay. In kind it is cell-based. The method, boiled down:
as §1

Data set [3] in a line: Photostability of compound in pH 7.4 buffer assessed as compound degradation at 100 ug/ml incubated for 6 hrs under artificial daylight D65 lamp-irradiation by HPLC analysis relative to control. The method in brief: (§2)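 Compound from DMSO stock diluted in pH 7.4 buffer to final 1 mM, 10 μM or 1 μM in 1 cm quartz cells, held at 37°C under UV lamp (365 and 264 nm) or artificial daylight D65 lamp; dark controls in foil at 37°C. Aliquots taken at set intervals; loss of parent by HPLC (C18, TFA water/acetonitrile gradient, 254 nm).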

The next data set concerns the target UGT (phase 2 metabolism) (Homo sapiens, UniProt O60656+O75310+O75795+P06133+P0DTE4+P0DTE5+P16662+P19224+P22309+P22310+P35503+P35504+P36537+P54855+Q6UWM9+Q9BY64+Q9HAW7+Q9HAW8+Q9HAW9). Put plainly: Drug metabolism in human liver S9 fractions assessed as assessed as UGT-mediated phase 2 metabolism at 1 mM preincubated for 5 mins followed by NADPH addition and measured after 60 mins by RP-UHPLC-DAD analysis relative to control. In kind it is ADME, subcellular. Particulars: read-out: Drug metabolism. The method in brief:
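Compound (2 μL of 1 mM stock) in 100 mM phosphate buffer pH 7.4 with pooled human liver S9, preincubated 5 min, then NADPH added, 37°C for 60 min. For UGT: 5 mM UDPGA, alamethicin, 1 mM MgCl added; for NAT: 2 mM DTT, sulfamethazine, 4.5 mM acetyl DL-carnitine, 0.1 U/mL carnitine acetyltransferase. Stopped with ice-cold methanol; RP-UHPLC-DAD; % turnover = 100 − (60 min/0 min concentration × 100).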

A short description of data set [4]: Photostability of compound in pH 7.4 buffer assessed as compound degradation at 100 ug/ml incubated for 6 hrs under UV-irradiation at wavelength of 365 and 264 nm by HPLC analysis. The method, boiled down:
as §2

Data set [5] addresses T2, Potassium voltage-gated channel subfamily KQT member 1 (Homo sapiens, UniProt P51787).
T2 sequence (P51787 whole entry): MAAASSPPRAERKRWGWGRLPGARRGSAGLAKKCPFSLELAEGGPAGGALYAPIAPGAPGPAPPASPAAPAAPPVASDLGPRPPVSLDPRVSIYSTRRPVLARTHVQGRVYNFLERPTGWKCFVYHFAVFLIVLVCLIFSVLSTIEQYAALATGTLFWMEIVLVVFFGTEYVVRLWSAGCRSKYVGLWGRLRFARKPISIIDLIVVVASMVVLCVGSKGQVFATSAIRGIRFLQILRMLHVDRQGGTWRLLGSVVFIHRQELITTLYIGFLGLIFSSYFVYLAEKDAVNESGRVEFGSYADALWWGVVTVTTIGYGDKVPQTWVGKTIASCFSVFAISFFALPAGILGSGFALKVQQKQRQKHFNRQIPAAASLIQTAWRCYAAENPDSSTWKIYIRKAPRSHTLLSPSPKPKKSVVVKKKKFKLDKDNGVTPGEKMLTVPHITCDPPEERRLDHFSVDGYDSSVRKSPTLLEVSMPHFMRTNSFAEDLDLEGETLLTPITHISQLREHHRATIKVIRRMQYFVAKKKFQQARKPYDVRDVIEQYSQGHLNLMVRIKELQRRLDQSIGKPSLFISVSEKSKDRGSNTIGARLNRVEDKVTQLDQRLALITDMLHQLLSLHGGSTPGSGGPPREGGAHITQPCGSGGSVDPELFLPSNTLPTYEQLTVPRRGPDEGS
Kind of data set: Activation of human Kv7.1 expressed in CHO cells assessed as channel current amplitude at 10 uM measured at holding potential of +20 mV and -40 mV by whole cell patch clamp electrophysiology assay. In kind it is cell-based.

The nature of data set [6]: Half life in human. In kind it is ADME.
Data set [7] can be described thus: Photostability of compound in pH 7.4 buffer assessed as formation of ethyl (2,4-bis((4-fluorobenzyl)amino)phenyl)carbamate by measuring retention time of metabolite incubated for 6 hrs under visible light irradiation by HPLC/MS analysis.
Data set [8] has as its target T1, Potassium voltage-gated channel subfamily KQT member 2. Put plainly: Activation of human Kv7.2 expressed in CHO cells assessed as current amplitude at 10 uM measured after 200 secs upon drug wash-out at holding potential of -40 mV by whole cell patch clamp electrophysiology assay. In kind it is cell-based.
Data set [9] has the same target. Kind of data set: Activation of human Kv7.2 expressed in CHO cells assessed as increase in channel current amplitude by whole cell patch clamp electrophysiology assay. Format: cell-based.
Data set [10] concerns the target T3, Potassium voltage-gated channel subfamily KQT member 4 (Homo sapiens, UniProt P56696).
T3 sequence (P56696 whole entry): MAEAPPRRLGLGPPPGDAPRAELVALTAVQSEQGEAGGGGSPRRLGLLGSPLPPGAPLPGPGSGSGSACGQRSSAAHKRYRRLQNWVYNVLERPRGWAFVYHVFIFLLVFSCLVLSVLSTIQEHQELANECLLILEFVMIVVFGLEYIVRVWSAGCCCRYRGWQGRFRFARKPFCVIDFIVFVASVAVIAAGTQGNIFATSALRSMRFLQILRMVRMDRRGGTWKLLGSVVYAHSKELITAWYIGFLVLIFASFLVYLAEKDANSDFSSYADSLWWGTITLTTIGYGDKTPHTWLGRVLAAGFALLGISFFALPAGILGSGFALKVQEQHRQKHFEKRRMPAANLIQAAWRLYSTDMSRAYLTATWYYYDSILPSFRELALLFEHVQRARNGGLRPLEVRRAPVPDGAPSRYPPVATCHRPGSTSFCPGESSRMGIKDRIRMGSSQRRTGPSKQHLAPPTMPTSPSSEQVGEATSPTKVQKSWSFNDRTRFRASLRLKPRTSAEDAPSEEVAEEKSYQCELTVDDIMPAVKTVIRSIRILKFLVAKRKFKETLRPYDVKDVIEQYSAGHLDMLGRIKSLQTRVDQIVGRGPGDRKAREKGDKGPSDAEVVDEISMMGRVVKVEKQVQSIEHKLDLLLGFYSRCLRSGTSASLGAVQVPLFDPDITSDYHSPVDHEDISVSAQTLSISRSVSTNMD
Put plainly: Activation of human Kv7.4 expressed in CHO cells assessed as increase in channel current amplitude by whole cell patch clamp electrophysiology assay. Format: cell-based.

Data set [11] deals with T1, Potassium voltage-gated channel subfamily KQT member 2. Kind of data set: Activation of human Kv7.2 expressed in CHO cells assessed as maximal steady-state increase in current amplitude at 10 uM measured after 200 secs at holding potential of -40 mV by whole cell patch clamp electrophysiology assay. Format: cell-based.

T1 sequence (O43526 whole entry, the tested form may be a part): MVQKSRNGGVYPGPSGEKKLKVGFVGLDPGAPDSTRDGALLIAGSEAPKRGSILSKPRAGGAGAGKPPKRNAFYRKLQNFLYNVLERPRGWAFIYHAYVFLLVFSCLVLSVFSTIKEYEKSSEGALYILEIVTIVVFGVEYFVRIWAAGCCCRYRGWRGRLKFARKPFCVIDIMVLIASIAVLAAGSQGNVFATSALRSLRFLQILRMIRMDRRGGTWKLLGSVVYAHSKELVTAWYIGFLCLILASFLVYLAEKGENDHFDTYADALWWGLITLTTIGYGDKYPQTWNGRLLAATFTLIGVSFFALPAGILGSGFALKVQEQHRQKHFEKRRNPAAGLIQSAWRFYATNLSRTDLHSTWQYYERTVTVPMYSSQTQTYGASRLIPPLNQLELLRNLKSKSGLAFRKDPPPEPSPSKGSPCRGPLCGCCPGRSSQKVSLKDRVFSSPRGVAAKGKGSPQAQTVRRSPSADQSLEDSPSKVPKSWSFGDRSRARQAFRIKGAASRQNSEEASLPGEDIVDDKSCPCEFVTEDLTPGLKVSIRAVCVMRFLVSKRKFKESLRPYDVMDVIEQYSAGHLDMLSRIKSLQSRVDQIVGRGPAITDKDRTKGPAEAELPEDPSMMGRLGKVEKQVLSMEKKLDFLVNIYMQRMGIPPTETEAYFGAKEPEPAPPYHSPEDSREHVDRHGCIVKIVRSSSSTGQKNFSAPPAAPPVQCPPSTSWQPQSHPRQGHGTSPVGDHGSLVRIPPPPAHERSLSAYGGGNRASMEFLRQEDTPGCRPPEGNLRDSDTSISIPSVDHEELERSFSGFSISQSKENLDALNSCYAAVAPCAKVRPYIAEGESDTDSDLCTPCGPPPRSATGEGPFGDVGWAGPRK

Take `CCOC(=O)Nc1ccc(NCc2ccc(F)cc2)cc1N` [EZOGABINE]: in data set [1], the result was Active. The figures for the Activity entry in [2] and in data set [5] were “Dose-dependent effect” and “Not Active”, respectively. Also, the results for the Drug degradation in data set [3] and in data set [4] were 47.3% and 5%, respectively. The metabolised at 1 h, 1000 µM at UGT (phase 2 metabolism) turned out to be 11.4%. In data set [6], the half-life (in general, how long it takes for the measured level to halve) is 6 to 8 h. In [7], the Retention time is 14.4 min.

`CC(C)(C)CC(=O)Nc1ccc2c(ccn2Cc2ccc(C(F)(F)F)cc2)c1`: the outcome in data set [8] was inactive. Besides, the metabolised at 1 h, 1000 µM on UGT (phase 2 metabolism) is 7.42%. The values for the EC50 in [9] and in [10] were 630 nM and 80 nM, respectively. Also, the outcome in data set [11] was Active.

For the compound `CCCCCCC(=O)Nc1ccc2c(ccn2Cc2ccc(C(F)(F)F)cc2)c1`, the outcome in [8] was inactive. In addition, the Activity result in [5] is reported as “Not Active”. In addition, the outcome in data set [11] was Active.
